In ChEMBL document CHEMBL1153096, “Properly substituted 1,4-dioxane nucleus favours the selective M3 muscarinic receptor activation” (Bioorg Med Chem, 2009):
Activity calls are given as the source filed them. No cut-off for these calls is given here.

Experiments:
[1] = Agonist activity at muscarinic M4 receptor in guinea pig lung assessed as inhibition of electrically-stimulated muscle contraction; assay type: functional, Cavia porcellus
[2] = organism: Cavia porcellus; assay: Selectivity ratio of pD2 for guinea pig muscarinic M4 receptor to pD2 for guinea pig muscarinic M3 receptor
[3] = biological target: Muscarinic acetylcholine receptor M3 (Cavia porcellus) (UniProt Q8VH26); assay: Agonist activity at muscarinic M3 receptor in guinea pig ileum assessed as inhibition of electrically-stimulated muscle contraction; assay type: functional, tissue-based
In short: (§1)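 Male guinea pig (250-350 g, fasted 24 h) ileal segments 2-3 cm, 1.0 g tension, 37 °C, Krebs-Henseleit with carbogen; 45 min equilibration, isometric contractions. Cumulative agonist concentration-response curves; pD2 by linear regression; intrinsic activity relative to bethanechol maximum; means ± SEM of four to six experiments.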

[4] = biological target: T1, Muscarinic acetylcholine receptor M1 (Homo sapiens, UniProt P11229); assay: Displacement of [3H]NMS from human muscarinic M1 receptor expressed in CHO cells by microplate scintillation counting; assay type: cell-based
T1 sequence (P11229 whole entry): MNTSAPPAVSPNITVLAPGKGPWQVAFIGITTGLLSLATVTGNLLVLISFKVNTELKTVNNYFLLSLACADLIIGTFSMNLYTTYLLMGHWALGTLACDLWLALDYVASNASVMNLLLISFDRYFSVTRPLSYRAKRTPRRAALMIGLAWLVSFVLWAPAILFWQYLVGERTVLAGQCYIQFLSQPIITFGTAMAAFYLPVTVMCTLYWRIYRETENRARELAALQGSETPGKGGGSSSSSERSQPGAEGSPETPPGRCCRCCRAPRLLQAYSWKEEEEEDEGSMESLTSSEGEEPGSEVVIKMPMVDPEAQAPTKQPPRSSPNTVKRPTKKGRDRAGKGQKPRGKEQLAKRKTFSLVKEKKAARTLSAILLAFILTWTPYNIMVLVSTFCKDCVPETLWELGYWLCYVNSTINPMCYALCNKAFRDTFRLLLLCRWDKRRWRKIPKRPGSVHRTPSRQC

[5] = organism: Cavia porcellus; assay: Intrinsic activity at muscarinic M4 receptor in guinea pig lung assessed as inhibition of electrically-stimulated muscle contraction relative to bathanecol
In short: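 Male guinea pig peripheral lung strips (15 × 2 × 2 mm) from lower lobe, 0.3 g resting tension, 37 °C, Krebs-Henseleit with carbogen; 45 min equilibration, isometric contractions. Cumulative agonist concentration-response curves; pD2 by linear regression; intrinsic activity relative to bethanechol maximum; means ± SEM of four to six experiments.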

[6] = organism: Cavia porcellus; assay: Selectivity ratio of pD2 for guinea pig muscarinic M3 receptor to pD2 for guinea pig muscarinic M2 receptor
[7] = biological target: Muscarinic acetylcholine receptor M3 (Homo sapiens, UniProt P20309); assay: Displacement of [3H]NMS from human muscarinic M3 receptor expressed in CHO cells by microplate scintillation counting; assay type: cell-based
[8] = organism: Cavia porcellus; assay: Intrinsic activity at muscarinic M2 receptor in guinea pig atrium assessed as inhibition of electrically-stimulated muscle contraction relative to bathanecol; assay type: tissue-based; conditions: Cardiac atrium
[9] = biological target: T2, Muscarinic acetylcholine receptor M2 (Homo sapiens, UniProt P08172); assay: Displacement of [3H]NMS from human muscarinic M2 receptor expressed in CHO cells by microplate scintillation counting; assay type: cell-based
T2 sequence (P08172 whole entry): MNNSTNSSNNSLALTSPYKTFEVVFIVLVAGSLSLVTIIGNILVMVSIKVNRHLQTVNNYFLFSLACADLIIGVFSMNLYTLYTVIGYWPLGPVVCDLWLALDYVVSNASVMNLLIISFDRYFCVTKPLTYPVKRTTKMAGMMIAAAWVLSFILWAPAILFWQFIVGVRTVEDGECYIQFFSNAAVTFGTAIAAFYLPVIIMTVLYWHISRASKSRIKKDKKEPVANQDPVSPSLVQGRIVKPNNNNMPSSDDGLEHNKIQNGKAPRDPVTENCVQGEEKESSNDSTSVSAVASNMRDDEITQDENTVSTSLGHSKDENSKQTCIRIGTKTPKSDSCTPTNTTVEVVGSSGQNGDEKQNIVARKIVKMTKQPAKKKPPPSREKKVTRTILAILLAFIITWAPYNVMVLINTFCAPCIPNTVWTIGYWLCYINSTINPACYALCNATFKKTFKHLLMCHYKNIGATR

[10] = organism: Oryctolagus cuniculus; assay: (§2) Agonist activity at muscarinic M1 receptor in New Zealand White rabbit vas deferens assessed as inhibition of electrically-stimulated muscle contraction; assay type: functional
In short: (§3)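 Prostatic portion of male-free-listed New Zealand white rabbit (3.0-3.5 kg, fasted 24 h) vas deferens in modified Krebs, 31 °C, 95% O2-5% CO2; 45 min stabilisation, field stimulation 2 Hz, 5 ms, 5 V; isometric recording. Cumulative concentration-response curves; pD2 by linear regression; intrinsic activity as fraction of McN-A-343 maximum; means ± SEM of four to six experiments.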

[11] = organism: Oryctolagus cuniculus; assay: Antagonist activity at muscarinic M1 receptor in New Zealand White rabbit vas deferens assessed as effect on muscle contraction up to 30 uM; assay type: functional, tissue-based
[12] = biological target: T3, Muscarinic acetylcholine receptor M4 (Homo sapiens, UniProt P08173); assay: Displacement of [3H]NMS from human muscarinic M4 receptor expressed in CHO cells by microplate scintillation counting; assay type: cell-based
T3 sequence (P08173 whole entry): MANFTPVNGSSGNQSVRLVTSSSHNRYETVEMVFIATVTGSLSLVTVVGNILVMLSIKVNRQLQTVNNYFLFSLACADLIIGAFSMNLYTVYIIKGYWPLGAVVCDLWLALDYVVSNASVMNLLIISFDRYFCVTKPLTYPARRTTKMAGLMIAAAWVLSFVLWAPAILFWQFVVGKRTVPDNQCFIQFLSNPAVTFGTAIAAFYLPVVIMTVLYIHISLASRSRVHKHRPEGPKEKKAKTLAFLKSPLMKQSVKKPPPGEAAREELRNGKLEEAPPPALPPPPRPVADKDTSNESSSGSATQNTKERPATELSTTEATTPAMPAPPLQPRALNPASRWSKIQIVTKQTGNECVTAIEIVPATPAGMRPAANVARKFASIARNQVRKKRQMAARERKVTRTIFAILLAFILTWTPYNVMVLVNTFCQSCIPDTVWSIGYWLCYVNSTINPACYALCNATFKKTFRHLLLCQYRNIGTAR

[13] = Agonist activity at muscarinic M2 receptor in guinea pig atrium assessed as inhibition of electrically-stimulated muscle contraction; assay type: functional, Cavia porcellus, Cardiac atrium
[14] = biological target: Muscarinic acetylcholine receptor M3 (Cavia porcellus) (UniProt Q8VH26); assay: Intrinsic activity at muscarinic M3 receptor in guinea pig ileum assessed as inhibition of electrically-stimulated muscle contraction relative to bathanecol; assay type: tissue-based; in short: as §1
[15] = biological target: T4, Muscarinic acetylcholine receptor M5 (Homo sapiens, UniProt P08912); assay: Displacement of [3H]NMS from human muscarinic M5 receptor expressed in CHO cells by microplate scintillation counting; assay type: cell-based
T4 sequence (P08912 whole entry): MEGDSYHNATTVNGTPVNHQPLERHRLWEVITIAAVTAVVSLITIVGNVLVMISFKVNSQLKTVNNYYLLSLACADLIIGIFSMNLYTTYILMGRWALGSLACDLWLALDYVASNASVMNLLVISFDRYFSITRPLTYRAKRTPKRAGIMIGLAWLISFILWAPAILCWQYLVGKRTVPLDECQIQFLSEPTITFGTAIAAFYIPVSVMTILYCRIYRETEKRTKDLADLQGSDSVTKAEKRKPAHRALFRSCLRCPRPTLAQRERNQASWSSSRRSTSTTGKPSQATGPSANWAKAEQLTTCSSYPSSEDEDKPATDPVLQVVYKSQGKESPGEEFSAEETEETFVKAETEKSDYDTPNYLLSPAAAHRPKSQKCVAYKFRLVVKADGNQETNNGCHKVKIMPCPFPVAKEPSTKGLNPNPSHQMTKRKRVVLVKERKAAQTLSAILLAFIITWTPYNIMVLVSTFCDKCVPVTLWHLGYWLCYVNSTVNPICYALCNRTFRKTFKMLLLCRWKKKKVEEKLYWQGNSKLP

[16] = as §2; assay type: functional, Oryctolagus cuniculus; in short: as §3
[17] = organism: Oryctolagus cuniculus; assay: Intrinsic activity at muscarinic M1 receptor in New Zealand White rabbit vas deferens assessed as inhibition of electrically-stimulated muscle contraction relative to McN-A-343; assay type: tissue-based; in short: as §3
[18] = organism: Oryctolagus cuniculus; conditions: New Zealand White, Vas deferens
[19] = organism: Cavia porcellus; assay: Antagonist activity at muscarinic M4 receptor in guinea pig lung assessed as effect on muscle contraction up to 10 uM; assay type: functional
[20] = organism: Cavia porcellus; assay: Antagonist activity at muscarinic M2 receptor in guinea pig atrium assessed as effect on muscle contraction up to 10 uM; assay type: functional, tissue-based; conditions: Cardiac atrium

Muscarinic acetylcholine receptor M3 (Cavia porcellus), sequence (Q8VH26 1-587): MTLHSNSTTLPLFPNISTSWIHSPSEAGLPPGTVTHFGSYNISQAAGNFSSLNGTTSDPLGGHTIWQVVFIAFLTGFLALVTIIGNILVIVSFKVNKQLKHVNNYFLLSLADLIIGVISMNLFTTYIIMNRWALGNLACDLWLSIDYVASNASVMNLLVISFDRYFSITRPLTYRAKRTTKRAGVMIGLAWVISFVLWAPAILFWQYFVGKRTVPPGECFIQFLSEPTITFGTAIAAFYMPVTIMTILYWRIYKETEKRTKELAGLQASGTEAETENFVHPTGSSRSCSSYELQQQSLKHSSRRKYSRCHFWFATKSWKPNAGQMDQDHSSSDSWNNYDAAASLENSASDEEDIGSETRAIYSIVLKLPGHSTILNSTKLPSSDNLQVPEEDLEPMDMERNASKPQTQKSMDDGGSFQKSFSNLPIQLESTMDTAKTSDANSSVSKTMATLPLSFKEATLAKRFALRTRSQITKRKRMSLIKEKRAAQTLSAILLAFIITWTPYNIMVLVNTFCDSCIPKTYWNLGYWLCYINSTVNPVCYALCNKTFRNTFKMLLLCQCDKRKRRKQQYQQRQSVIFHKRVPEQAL
Muscarinic acetylcholine receptor M3, sequence (P20309 whole entry): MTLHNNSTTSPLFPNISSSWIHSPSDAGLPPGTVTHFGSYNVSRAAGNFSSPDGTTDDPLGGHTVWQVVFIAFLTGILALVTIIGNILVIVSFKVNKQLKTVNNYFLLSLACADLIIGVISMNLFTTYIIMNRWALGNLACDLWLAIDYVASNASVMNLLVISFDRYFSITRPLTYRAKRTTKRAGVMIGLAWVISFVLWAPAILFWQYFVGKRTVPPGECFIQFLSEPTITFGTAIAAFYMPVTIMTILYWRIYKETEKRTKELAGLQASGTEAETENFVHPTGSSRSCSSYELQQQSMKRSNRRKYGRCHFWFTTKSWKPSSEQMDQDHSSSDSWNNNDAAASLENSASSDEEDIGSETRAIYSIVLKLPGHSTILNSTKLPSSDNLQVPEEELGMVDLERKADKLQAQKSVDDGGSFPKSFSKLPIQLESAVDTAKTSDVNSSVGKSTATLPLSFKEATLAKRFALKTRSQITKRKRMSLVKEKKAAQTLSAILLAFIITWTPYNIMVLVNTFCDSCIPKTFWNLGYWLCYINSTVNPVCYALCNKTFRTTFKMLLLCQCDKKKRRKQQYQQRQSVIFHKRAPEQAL

SMILES	pD2 [1]	Selectivity ratio [2]	pD2 [3]	Ki [4] [µM]	Intrinsic activity [5]	Selectivity ratio [6]	Ki [7] [µM]	Intrinsic activity [8]	Ki [9] [µM]	pD2 [10]	pKb [11]	Ki [12] [µM]	pD2 [13]	Intrinsic activity [14]	Ki [15] [µM]	pD2 [16]	Intrinsic activity [17]	pKb [18]	pKb [19]	pKb [20]
C[C@@H]1OC[C@@H](C[N+](C)(C)C)O[C@H]1C.[I-] (relative stereo)	5.08	74	6.95	24.5	0.35	105	11	0.8	13.8	inactive	inactive	30.9	4.93	0.88	15.5	–	–	–	–	–
C[C@@H]1COC[C@@H](C[N+](C)(C)C)O1.[I-]	–	–	6.02	–	1	–	–	1	4.9	–	–	87.1	–	–	67.6	5.08	1	–	–	–
C[C@H]1CO[C@H](C[N+](C)(C)C)CO1.[I-] (relative stereo)	5.08	–	–	> 100	0.57	–	44.7	0.95	17.4	inactive	–	> 100	–	1	63.1	–	–	inactive	–	–
C[C@@H]1CO[C@H](C[N+](C)(C)C)CO1.[I-] (relative stereo)	–	–	–	> 100	0.55	–	66.1	1	11.2	inactive	–	93.3	–	1	93.3	–	–	inactive	–	–
C[C@@H]1OC[C@@H](C[N+](C)(C)C)OC1(C)C.[I-] (relative stereo)	–	–	5.7	38	–	–	10.5	0.46	33.9	–	–	30.2	4.99	0.66	16.6	–	–	–	inactive	–
CC1(C)CO[C@H](C[N+](C)(C)C)CO1.[I-]	4.85	–	4.91	> 100	0.22	–	77.6	–	95.5	inactive	inactive	> 100	–	0.68	> 100	–	–	–	–	inactive
C[N+](C)(C)CC#CCOC(=O)Nc1cccc(Cl)c1.[Cl-]	–	–	–	–	–	–	–	–	–	–	–	–	–	–	–	6.4	–	–	–	–
